# Laboratory results reported in PMC9623456 (RSC Advances, 2022).
# Tests used:
# [1] = system: mouse embryo cell lines 3T3-L1; test: MTT assay; format: cell-based; settings: for IC50: Mus musculus, 3T3-L1, read-out: 3T3-L1 IC50
# Method in brief: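 MTT metabolic-activity assay in mouse embryo 3T3-L1 cells exposed to a range of test-compound concentrations. Percent viability was calculated by formula and plotted against concentration in μg ml−1. IC50 was taken from the dose–response curve as the concentration giving 50% growth suppression.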
# 3T3-L1 cells = test: Scratch wound assay; format: cell-based, mouse; settings: 3T3-L1, 24 hours
# Method in brief: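 Scratch assay: 3T3-L1 cells were grown to confluence, then wounded with a pipette tip and treated with test compounds. Wound width was measured at the time of scratching and again after 24 h.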
# mice = test: Acute oral toxicity study; format: in vivo
# Method in brief: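 OECD 420 fixed-dose procedure in mice. Animals were dosed orally in stepwise groups at fixed doses of 5, 50, 300 and 2000 mg kg−1. Further groups received higher or lower fixed doses depending on the presence or absence of toxicity or death. Read-outs were clinical signs of toxicity and mortality.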
# diabetic rats = test: Full thickness excision wound model in STZ-nicotinamide diabetic rats; format: in vivo, Wistar male albino rats
# [2] = molecular target: HIF-1α prolyl hydroxylase-2 (PHD2); settings: PHD2 inhibition; cited from earlier work
# [3] = Phase 2 trial; cited from earlier work
compound,measurement,setting,value
"c1ccc(-c2cc(-c3ccccc3)n(CN(c3ccccc3)c3ccccc3)n2)cc1 [CDPA, N-[(3,5-diphenylpyrazol-1-yl)methyl] -N-phenylaniline]",IC50,[1],132 µg/mL
"c1ccc(-c2cc(-c3ccccc3)n(Cn3ccnc3)n2)cc1 [CI, 1-(Imidazol-1-ylmethyl) −3,5-diphenylpyrazole]",IC50,[1],107 µg/mL
same,Activity compared to the positive control hyaluronic acid,3T3-L1 cells,comparable activity
same,Acute oral toxicity outcome,"mice; oral, 2000 mg kg^−1",died
same,Acute oral toxicity outcome,"mice; oral, 5, 50, and 300 mg kg^−1",no adverse effects or fatality
same,Wound contraction (%),"diabetic rats; High dose 150 mg kg^−1, oral, Day 3",24.5 ± 0.48 %
same,Wound contraction (%),"diabetic rats; High dose 150 mg kg^−1, oral, Day 7",31.25 ± 0.39 %
same,Wound contraction (%),"diabetic rats; High dose 150 mg kg^−1, oral, Day 11",64.00 ± 0.44 %
same,Wound contraction (%),"diabetic rats; Low dose 75 mg kg^−1, oral, Day 3",18.25 ± 0.55 %
same,Wound contraction (%),"diabetic rats; Low dose 75 mg kg^−1, oral, Day 7",24.50 ± 0.30 %
same,Wound contraction (%),"diabetic rats; Low dose 75 mg kg^−1, oral, Day 11",41.5 ± 0.43 %
same,Wound contraction (%),"diabetic rats; Low dose 75 mg kg^−1, oral, Day 15",55.77 ± 0.42 %
same,Wound healing in rats,"diabetic rats; oral, diabetic rats",improved wound healing
"c1ccc(-c2cc(-c3ccccc3)n(Cn3cccn3)n2)cc1 [CP, 3,5-Diphenyl-1-(pyrazole-1-ylmethyl) pyrazole]",IC50,[1],111 µg/mL
same,Activity compared to the positive control hyaluronic acid,3T3-L1 cells,comparable activity
O=C(O)CNC(=O)c1nc(Cl)c2ccccc2c1O [FG-2216],IC50,[2],3.9 µM
same,Fatal outcome,[3],one patient died of hepatic necrosis
same,Liver enzyme test results,[3],aberrant liver enzyme test results
Hyaluronic acid [reference compound],3T3-L1 IC50,"[1]; MTT assay, 3T3-L1",112.59 µg/mL
